Paper PMC9727797 (Molecular Biology of the Cell, 2022)

Experiments:
KIRC-1 cells = experiment: Preanaphase spindle monopolarity, KIRC-1 cells; format: cell-based, human
Summary of the method: (§1)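 TP53–/– RPE-1 and KIRC-1 cells were grown in DMEM with 10% FBS, penicillin and streptomycin; KIRC-1 medium also contained 10 μM STLC. Cells on coverslips were treated overnight with increasing test-compound concentrations or DMSO. They were then methanol-fixed and stained for KIF15, tubulin and DNA. Preanaphase spindles were scored monopolar or bipolar, in triplicate with n = 100 per replicate (± SEM).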

[1] = Precipitation observed in culture media; format: physicochemical
KIF15-N420 [2] = target: T1, KIF15-N420 (Homo sapiens, UniProt Q9NS87); experiment: Enzyme-coupled ATPase assay, concentration response; format: biochemical; details: 2 mM ATP, 5 μM microtubules
T1 sequence (Q9NS87 1-420 limits assumed): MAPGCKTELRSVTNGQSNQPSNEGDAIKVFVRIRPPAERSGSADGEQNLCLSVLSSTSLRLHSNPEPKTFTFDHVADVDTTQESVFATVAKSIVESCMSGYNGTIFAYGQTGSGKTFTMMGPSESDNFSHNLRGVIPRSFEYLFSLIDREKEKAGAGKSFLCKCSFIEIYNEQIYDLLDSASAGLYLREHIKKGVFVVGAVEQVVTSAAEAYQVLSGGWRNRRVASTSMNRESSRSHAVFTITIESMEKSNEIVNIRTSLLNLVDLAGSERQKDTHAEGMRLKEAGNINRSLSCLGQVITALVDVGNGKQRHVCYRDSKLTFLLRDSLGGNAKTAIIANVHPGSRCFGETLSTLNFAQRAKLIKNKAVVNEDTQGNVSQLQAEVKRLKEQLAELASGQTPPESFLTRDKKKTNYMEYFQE
Summary of the method: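 Concentration response used the same NADH-coupled KIF15-N420 reaction (A340, 25°C), with 2 mM ATP and 5 μM microtubules at every test-compound concentration. Eight compound concentrations were tested. Curves were built from repeated measurements plotted as mean ± SEM.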

RPE-1 cells = experiment: Live cell imaging of metaphase duration; format: cell-based, human; details: Munesib-1 50 µM, Fift-IN and GW108X 25 µM
HSET = target: T2, HSET (Homo sapiens, UniProt Q9BW19); experiment: Microtubule gliding assay, HSET; format: biochemical; details: 24 µM Munesib-1 or 100 µM Fift-IN
T2 sequence (Q9BW19 1-673): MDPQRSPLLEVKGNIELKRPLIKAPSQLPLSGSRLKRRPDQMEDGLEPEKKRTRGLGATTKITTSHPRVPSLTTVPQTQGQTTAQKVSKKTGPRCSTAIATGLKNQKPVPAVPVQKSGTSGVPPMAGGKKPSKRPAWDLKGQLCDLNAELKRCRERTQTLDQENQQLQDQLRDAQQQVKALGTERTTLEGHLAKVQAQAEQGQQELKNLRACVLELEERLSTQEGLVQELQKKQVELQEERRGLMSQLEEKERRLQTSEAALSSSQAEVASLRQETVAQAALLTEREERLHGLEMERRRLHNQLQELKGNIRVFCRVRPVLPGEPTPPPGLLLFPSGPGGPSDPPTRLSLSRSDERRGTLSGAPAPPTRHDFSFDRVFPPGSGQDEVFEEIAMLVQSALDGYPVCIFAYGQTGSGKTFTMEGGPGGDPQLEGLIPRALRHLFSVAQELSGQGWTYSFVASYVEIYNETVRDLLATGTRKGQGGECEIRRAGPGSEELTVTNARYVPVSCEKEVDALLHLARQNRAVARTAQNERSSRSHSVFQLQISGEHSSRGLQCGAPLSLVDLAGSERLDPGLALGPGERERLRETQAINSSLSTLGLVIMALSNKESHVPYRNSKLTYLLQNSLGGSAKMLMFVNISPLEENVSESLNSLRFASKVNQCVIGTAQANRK
Summary of the method: (§2)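 Gliding assays with other motors used His6-Eg5, His6-EGFP-HSET or K560 (truncated kinesin-1), with test compound at 24 µM or 100 µM. Frames were captured every 5 s for 1 min at 100×. Velocity was the distance travelled in 1 min, from ≥15 microtubules at each of three locations (n ≥ 50 per slide).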

[3] = target: T3, K560, a truncated form of kinesin-1 (Homo sapiens, UniProt P33176); experiment: Microtubule gliding assay, K560; format: biochemical; details: 24 µM Munesib-1 or 100 µM Fift-IN
T3 sequence (P33176 1-560 limits assumed): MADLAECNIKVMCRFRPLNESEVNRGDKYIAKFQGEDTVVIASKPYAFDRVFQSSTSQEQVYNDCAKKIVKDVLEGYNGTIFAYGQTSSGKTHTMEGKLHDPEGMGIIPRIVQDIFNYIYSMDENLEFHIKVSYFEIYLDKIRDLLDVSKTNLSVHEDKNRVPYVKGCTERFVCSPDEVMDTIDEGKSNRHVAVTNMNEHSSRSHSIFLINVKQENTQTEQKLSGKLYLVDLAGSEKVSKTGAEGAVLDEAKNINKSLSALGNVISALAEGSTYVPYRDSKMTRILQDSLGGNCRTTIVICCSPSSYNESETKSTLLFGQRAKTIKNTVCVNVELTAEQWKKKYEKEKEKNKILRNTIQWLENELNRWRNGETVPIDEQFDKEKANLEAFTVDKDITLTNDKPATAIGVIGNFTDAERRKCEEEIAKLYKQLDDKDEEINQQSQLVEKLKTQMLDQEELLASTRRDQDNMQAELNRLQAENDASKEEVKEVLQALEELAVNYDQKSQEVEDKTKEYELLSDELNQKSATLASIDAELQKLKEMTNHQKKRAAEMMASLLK
Summary of the method: as §2

[4] = system: HeLa-derived KIRC-2 cells; experiment: Preanaphase spindle monopolarity, HeLa-derived KIRC-2 cells; format: cell-based; details: same concentrations as in KIRC-1 cells
KIF15-N420 [5] = target: T1, KIF15-N420; experiment: Microtubule-dependent steady-state ATPase assay; format: biochemical; details: 2 mM ATP; for kcat, microtubule-dependent ATPase: fit ± 95% CI
Summary of the method: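 Microtubule-dependent KIF15-N420 ATPase used an NADH-coupled read-out (A340, 25°C), with rates normalised to active motor concentration. ATP was held at 2 mM and microtubules varied over eight concentrations from 0 to 8 μM. Test compound was at 3, 5, 20 or 30 μM, with a DMSO control. Michaelis-Menten fits were weighted by 1/SEM, n = 6–9 per microtubule concentration. kcat and Km are given as fit ± 95% CI.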

TP53–/– RPE-1 cells = experiment: Preanaphase spindle morphology, RPE-1 cells; format: cell-based, human; details: increasing concentrations
Summary of the method: as §1

- solubility observation [1]: often precipitated in culture media
- IC50 (KIF15-N420 [2]): 2800 nM
- inhibition of microtubule gliding, HSET (HSET): neither substantially inhibited
- inhibition of microtubule gliding, K560 [3]: neither substantially inhibited
- kcat, microtubule-dependent ATPase (KIF15-N420 [5]; 3 μM compound): 8.5 ± 1 s^–1
- kcat, microtubule-dependent ATPase (KIF15-N420 [5]; 5 μM compound): 8.2 ± 3 s^–1
- kcat, microtubule-dependent ATPase (KIF15-N420 [5]; 30 μM compound): 11.6 ± 6 s^–1
- mode of inhibition with respect to microtubules (KIF15-N420 [5]): less conclusive
SMILES: COC(=O)c1ccc2c(c1)N(C)S(=O)(=O)c1cnc(SC)nc1-2 [Munesib-1, Methyl 6-methyl-2-(methylthio)-6H-benzo[c]pyrimido[4,5-e][1,2]thiazine-8-carboxylate 5,5-dioxide]
- effect on monopolar spindles compared with Fift-IN (KIRC-1 cells; 75 μM): comparatively modest
- monopolar spindles (KIRC-1 cells; 75 μM): less than 70%
- monopolarity index relative to cells treated with DMSO (KIRC-1 cells; increasing concentrations): concentration-dependent increase
- metaphase duration (metaphase plate formation until anaphase onset) (RPE-1 cells): no significant change in metaphase timing
- effect on monopolarity index [4]: failed to substantially increase the monopolarity index
- effect on spindle morphology (TP53–/– RPE-1 cells): little effect on spindle morphology
